Source: ChEMBL document CHEMBL1151448, “Comparative antianaerobic activities of doripenem determined by MIC and time-kill analysis” (2008)
Values after ≈ are worked out from the molar mass of the structure shown.

Experiments:
Assay type in all cases: functional
Fusobacterium nucleatum [1] = assay: Antimicrobial activity against beta lactamase-positive Fusobacterium nucleatum isolated from intra-abdominal infection and pelvic inflammatory disease patients after 48 hrs by agar dilution method
Method in brief: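 CLSI agar dilution on brucella blood agar supplemented with laked sheep blood, hemin and vitamin K. Inocula of about 1 × 10^5 CFU/spot were applied by Steers replicator, and plates were incubated 48 h at 35°C in an anaerobic glove box. MIC was the concentration giving marked growth reduction versus the anaerobic control plate. QC strains were included each run, and β-lactamase was detected by Cefinase disk.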

Finegoldia magna [2] = assay: Bactericidal activity against beta lactamase-positive Finegoldia magna isolated from intra-abdominal infection and pelvic inflammatory disease patients assessed as bacterial killing at 2 times MIC after 48 hrs by time kill analysis
Method in brief: (§1)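 Anaerobic macrodilution time-kill. Inoculum from brucella blood plates, prepared and diluted in prereduced brucella broth inside the anaerobe chamber. Final 10^6 to 10^7 CFU/ml in prereduced brucella broth with 5% laked horse blood cells, 5 μg/ml hemin and 1 μg/ml vitamin K1. […] Shaken at 35°C for 48 h. Viable counts taken at 6, 12, 24 and 48 h. 99.9% kill taken as bactericidal.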

Fusobacterium nucleatum [3] = assay: Bactericidal activity against beta lactamase-positive Fusobacterium nucleatum isolated from intra-abdominal infection and pelvic inflammatory disease patients assessed as bacterial killing at MIC after 48 hrs by time kill analysis; method in brief: as §1
Clostridium perfringens = assay: Bactericidal activity against Clostridium perfringens isolated from intra-abdominal infection and pelvic inflammatory disease patients assessed as bacterial killing at MIC after 48 hrs by time kill analysis
Method in brief: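 Time-kill in prereduced brucella broth with 5% laked horse blood cells, hemin and vitamin K1. […] Viable counts taken at 6, 12, 24 and 48 h, plates incubated 48 h anaerobically. Kill scored as 90%, 99% or 99.9%; 99.9% defines bactericidal.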

[4] = test system: Bacteroides thetaiotaomicron; assay: Bactericidal activity against beta lactamase-positive Bacteroides thetaiotaomicron isolated from intra-abdominal infection and pelvic inflammatory disease patients assessed as bacterial killing at MIC after 48 hrs by time kill analysis
Method in brief: (§2)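 Macrodilution time-kill in prereduced brucella broth with 5% laked horse blood, hemin 5 μg/ml and vitamin K1 1 μg/ml, at final inoculum 10^6–10^7 CFU/ml. […] Viable counts were taken at 6, 12, 24 and 48 h on plates incubated 48 h anaerobically. 99.9% kill was taken as bactericidal.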

Bacteroides fragilis = assay: Bactericidal activity against beta lactamase-positive Bacteroides fragilis isolated from intra-abdominal infection and pelvic inflammatory disease patients assessed as bacterial killing at MIC after 48 hrs by time kill analysis; method in brief: as §2
Prevotella intermedia = assay: Bactericidal activity against beta lactamase-positive Prevotella intermedia isolated from intra-abdominal infection and pelvic inflammatory disease patients assessed as bacterial killing at MIC after 48 hrs by time kill analysis; method in brief: as §1
Clostridioides difficile = assay: Bactericidal activity against Clostridium difficile isolated from intra-abdominal infection and pelvic inflammatory disease patients assessed as bacterial killing at MIC after 48 hrs by time kill analysis; method in brief: as §2
Finegoldia magna [5] = assay: Bactericidal activity against beta lactamase-positive Finegoldia magna isolated from intra-abdominal infection and pelvic inflammatory disease patients assessed as bacterial killing at MIC after 48 hrs by time kill analysis; method in brief: as §1

| SMILES | MIC (Fusobacterium nucleatum [1]) [µg/mL] | MIC50 (Fusobacterium nucleatum [1]) [µg/mL] | MIC90 (Fusobacterium nucleatum [1]) [µg/mL] | Activity (Finegoldia magna [2]) [%] | Activity (Fusobacterium nucleatum [3]) [%] | Activity (Clostridium perfringens) [%] | Activity [4] [%] | Activity (Bacteroides fragilis) [%] | Activity (Prevotella intermedia) [%] | Activity (Clostridioides difficile) [%] | Activity (Finegoldia magna [5]) [%] |
| --- | --- | --- | --- | --- | --- | --- | --- | --- | --- | --- | --- |
| C[C@@H](O)[C@H]1C(=O)N2C(C(=O)O)=C(S[C@@H]3CN[C@H](C(=O)Nc4cccc(C(=O)O)c4)C3)[C@H](C)[C@H]12 | ≤ 0.016 | ≤ 0.016 | 0.03 (≈ 0.0631 µM) | 99 | – | – | – | – | – | – | – |
| C[C@@H](O)[C@H]1C(=O)N2C(C(=O)O)=C(S[C@@H]3CN[C@H](CNS(N)(=O)=O)C3)[C@H](C)[C@H]12 [DORIPENEM] | ≤ 0.016 | ≤ 0.016 | 0.03 (≈ 0.0713 µM) | 99 | 99 | 99 | 99 | 99 | 99 | 99 | 99 |
| C[C@@H](O)[C@H]1C(=O)N2C(C(=O)O)=C(SCCNC=N)C[C@H]12 [IMIPENEM ANHYDROUS] | – | 0.03 (≈ 0.1 µM) | 0.03 (≈ 0.1 µM) | 99 | 99 | 99 | 99 | 99 | 99 | 99 | 99 |
| C[C@@H](O)[C@H]1C(=O)N2C(C(=O)O)=C(S[C@@H]3CN[C@H](C(=O)N(C)C)C3)[C@H](C)[C@H]12 [MEROPENEM] | ≤ 0.016 | ≤ 0.016 | 0.03 (≈ 0.0782 µM) | 99 | – | – | – | – | – | – | – |
